Assay outcomes: PubChem BioAssay, The Scripps Research Institute Molecular Screening Center
This is a sample that favours compounds with a hit; in the whole collection about 4.5% have one here.
TAAR1 antagonist = antagonists of human TAAR1. Q96RJ0. CHO RD-HGA16 TAAR1, Fluo-8 calcium fluorescence, antagonist. inhibition, % at 3 µM. 360,000 tested, 1.5% active. AID 624466;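 active = inhibition above a per-plate cutoff, the mean inhibition of test compounds on that plate plus 3 SD, cut at about 49% in these data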;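 note: 0% = DMSO plus EC80 beta-PEA response and 100% = DMSO alone without agonist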
Target sequence (Q96RJ0 whole entry, looked up): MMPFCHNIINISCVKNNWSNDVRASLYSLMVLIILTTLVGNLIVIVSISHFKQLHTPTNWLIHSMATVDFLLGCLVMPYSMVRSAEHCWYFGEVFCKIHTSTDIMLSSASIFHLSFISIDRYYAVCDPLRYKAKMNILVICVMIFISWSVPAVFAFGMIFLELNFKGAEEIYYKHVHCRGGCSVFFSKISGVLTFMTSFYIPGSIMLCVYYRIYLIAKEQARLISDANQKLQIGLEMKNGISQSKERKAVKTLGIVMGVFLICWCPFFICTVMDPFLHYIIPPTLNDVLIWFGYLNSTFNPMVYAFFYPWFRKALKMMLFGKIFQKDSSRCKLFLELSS
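Material: CHO RD-HGA16 cells bearing hTAAR1; compound dosing: one-point dosing, 3 µM nominal final; schedule: dye loading 75 min at 37 °C, then 30 min room temperature; measured by: calcium fluorescence with Fluo-8; control set: vehicle and agonist controls; replication: n of 1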
GPR7 antagonist = antagonists of human GPR7 (neuropeptides B/W receptor 1). GPR7-expressing cells, fluorescence antagonist assay. inhibition, % at 4.4 µM. 290,000 tested, 1.1% active. AID 1861; in the data active = inhibition above about 16%, passing the limit was not always enough;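 note: cells stimulated with the agonist NPW; 0% = agonist with vehicle and 100% = vehicle without agonist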
OX1R antag-1 = blocks the human orexin 1 receptor | CHO/OX1R cells, Fluo-8 calcium fluorescence, orexin A | inhibition, % at 5 µM | 330,000 tested, 0.43% active | AID 434989;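 active = inhibition above its plate's threshold, mean inhibition of all tested compounds on the plate plus 3 SD, cut at about 37% in these data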;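 note: 0% = orexin A challenge wells and 100% = SB-334867-A antagonist wells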
Target sequence (O43613 whole entry, looked up): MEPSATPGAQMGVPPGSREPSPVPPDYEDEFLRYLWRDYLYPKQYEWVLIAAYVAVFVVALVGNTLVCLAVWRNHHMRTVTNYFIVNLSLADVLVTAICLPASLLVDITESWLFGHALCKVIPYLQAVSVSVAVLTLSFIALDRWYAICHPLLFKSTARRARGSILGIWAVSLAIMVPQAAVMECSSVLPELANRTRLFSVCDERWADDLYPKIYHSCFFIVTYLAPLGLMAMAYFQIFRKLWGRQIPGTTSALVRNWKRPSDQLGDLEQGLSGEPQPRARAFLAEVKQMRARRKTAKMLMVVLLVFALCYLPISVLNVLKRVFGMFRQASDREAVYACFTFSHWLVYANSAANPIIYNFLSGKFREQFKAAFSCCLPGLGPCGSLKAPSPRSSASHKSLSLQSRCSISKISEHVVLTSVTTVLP
OX1R antag-2 = antagonists of human orexin 1 receptor (OX1R); OX1R-expressing cells, FRET antagonist read-out; inhibition, % at 6.6 µM; 330,000 tested, 1.8% active; AID 485270; in the data active = inhibition mostly above about 38%, no sharp cut-off; inactive = mostly below about 40%;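 note: 0% = agonist challenge alone and 100% = reference antagonist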
CHO parental Ca = signal in parental CHO cells, OX1R antagonist counter-screen; parental CHO-K1, ATP-induced calcium, Fluo-8 fluorescence; inhibition, % at 5.6 µM; 330,000 tested, 0.63% active; AID 463079;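 active = inhibition above that plate's mean sample inhibition plus 3 SD, cut at about 26% in these data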;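 note: 0% = ATP-challenged DMSO wells and 100% = DMSO wells without ATP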
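Material – parental CHO cells · Reagent – ATP stimulus · Compound – single nominal dose of 5.6 µM per compound · Detection – Fluo-8 fluorescence · Read-out basis – percent inhibition of calcium signal · Controls – ATP-challenged DMSO wells low, unchallenged DMSO wells high · Repeats – no replicates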
TAAR1 agonist = human TAAR1 agonism; AID 624467; 360,000 tested, 0.99% active; CHO RD-HGA16 TAAR1, Fluo-8 calcium fluorescence; vehicle wells 0%, saturating PEA agonist 100%; activation, % at 3 µM; Q96RJ0;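 active = activation above the mean activation of all test compounds in the run plus 3 SD, cut at about 38% in these data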
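System: CHO RD-HGA16 cells carrying human TAAR1 plus Gα16; Incubation: 17-24 h seeding, 75 min 37 °C dye, 30 min RT; Measured by: Fluo-8 fluorescence, 5 s baseline then 140 s kinetic read; Control set: DMSO and PEA EC100; Replication: single well for each compound.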
Starred values were filed as active, the others as inactive; nt = not tested or not shown.

SMILES | TAAR1 antagonist | GPR7 antagonist | OX1R antag-1 | OX1R antag-2 | CHO parental Ca | TAAR1 agonist
O=C(NCC1CCCO1)C(c1cccs1)N(Cc1cccs1)C(=O)Cn1nnc(-c2cccs2)n1 (centres undefined) | 48.7* | -9.2 | -7.8 | 50.7 | -24.8 | 13.6
O=C(c1ccc(Cn2c(=O)[nH]c3ccccc3c2=O)cc1)N1CCN(c2ccccn2)CC1 | 41.8 | 1.6 | -18.5 | 13.7 | -6.2 | 9.7
COc1cc(NC(=O)c2cc3ccccc3cc2O)c(OC)cc1Cl | 48.6* | 11.3 | 13.2 | 34.1* | 36.3* | 4.8
COc1ccc([C@H]2N[C@]3(CCCN(Cc4ccccc4)C3=O)[C@H]3C(=O)N(Cc4ccccc4)C(=O)[C@@H]23)cc1 | 2.0 | nt | nt | nt | nt | -0.2
CCOC(=O)C1=C(C)NC2=C(C(=O)CC(c3cccs3)C2)C1c1cccs1 (centres undefined) | 17.7 | -0.1 | -21.4 | 0.0 | 2.1 | 7.8
Cc1ccc(C(=O)Oc2cc(N)n(S(=O)(=O)c3ccc(C)cc3)n2)cc1 | -19.4 | -13.5 | -18.2 | 19.8 | -11.3 | 7.0
c1csc(-c2nc(NCC3CCCO3)c3ccccc3n2)c1 (centres undefined) | 23.8 | -2.5 | -15.0 | 68.4* | -24.0 | 1.9
CC1(C)Cc2cccc(OCC(=O)OCc3nnc(-c4ccc([N+](=O)[O-])cc4)o3)c2O1 | 2.9 | nt | -7.3 | 49.6* | -1.6 | -1.4
CCOc1ccccc1NC(=O)CCN(c1ccc(C)cc1)S(=O)(=O)c1ccccc1 | -6.3 | 13.0 | 1.1 | 55.2 | -23.1 | -1.4
CC1CCN(c2nc(-c3cccnc3)nc3scc(-c4ccccc4)c23)CC1 | -1.7 | 0.2 | -29.1 | 20.9 | -25.3 | 2.0
CCCCCn1c(SCC2CCCO2)nc2cc(C(=O)N3CCC(C(N)=O)CC3)ccc2c1=O (centres undefined) | 25.4 | -5.1 | -17.0 | 9.1 | -18.5 | 19.1
O=C(Cn1nc(-c2ccccc2)ccc1=O)Nc1cccc(NC(=O)c2ccccn2)c1 | -27.7 | -1.0 | -18.0 | 8.8 | -21.7 | 1.3
Cc1ccc(S(=O)(=O)N2CCOCC2)cc1NC(=O)COC(=O)CNC(=O)c1ccccc1 | 0.3 | -10.0 | -12.7 | 9.3 | -18.9 | 3.6
O=C(Nc1sc2c(c1C(=O)O)CCCC2)c1ccc(F)cc1 | 9.3 | -8.2 | nt | nt | nt | -1.6
CN(CC(=O)Nc1ccc(Cl)c(C(F)(F)F)c1)C(=O)C1CC(=O)N(CCc2ccccc2)C1 (centres undefined) | 50.5* | nt | nt | nt | nt | 15.3
Cc1c(C(=O)N2CCCCC2)c(S(=O)(=O)N(C)Cc2ccccc2)c(C)n1C | -7.5 | -4.9 | -30.2 | 8.1 | -30.2 | 7.0
NC(=O)C1(c2ccccc2)OC1c1ccccc1 (centres undefined) | 2.8 | nt | -0.9 | 15.6 | -4.9 | 16.8
CCC(=O)NC1=C(Cl)C(=O)C(NC(=O)CC)=C(Cl)C1=O | 50.2* | -26.0 | nt | nt | nt | 45.9*
CCOC(=O)C1(Cc2cccc(OC)c2)CCCN(CCO)C1 (centres undefined) | -9.5 | 15.2 | -20.3 | 12.5 | -19.9 | 0.1
c1ccc(-c2nc3ccccc3[nH]2)nc1 | -10.7 | -2.9 | -5.9 | 11.5 | -7.0 | 1.4
CCCNC(=O)C(CC)NC(=O)c1cccc([N+](=O)[O-])c1 (centres undefined) | -2.0 | nt | -13.6 | 15.1 | -10.2 | 5.4
COc1cccc(NC(=O)CSc2nnc(-c3ccc(C)cc3)o2)c1 | 50.9* | 4.9 | -15.2 | 15.0 | -13.9 | 61.3*
Cc1ccc(CSc2nnc(-c3ccc4c(c3)OCO4)o2)cc1 | 7.1 | -8.7 | -24.2 | -4.5 | 2.6 | 7.4
O=C(N[C@H](C(=O)N1CCC[C@H]1C(=O)NCc1ccccc1)c1ccccc1)C1CCCC1 | -3.6 | nt | nt | nt | nt | 1.3
COc1ccc(Cl)cc1NC(=O)CSc1nc2sccc2c(=O)[nH]1 | -27.1 | -13.2 | -16.5 | 62.9* | -18.1 | 8.9
SMILES | TAAR1 antagonist | GPR7 antagonist | OX1R antag-1 | OX1R antag-2 | CHO parental Ca | TAAR1 agonist
Cc1cc(/C=C2/C(=N)N3C(=NC2=O)SN=C3S(C)(=O)=O)c(C)n1-c1ccc(F)cc1 | 8.2 | 0.1 | -0.2 | 26.8 | -0.4 | 4.5
N#Cc1c(-c2ccccc2)nc(SCC(=O)N2c3ccccc3Sc3ccccc32)[nH]c1=O | 10.3 | -8.3 | -15.1 | 76.0* | -4.7 | 13.6
O=C(NNC(=O)c1cc([N+](=O)[O-])ccc1Cl)c1cccs1 | -7.9 | -0.3 | -4.3 | 46.1* | -3.6 | 0.1
CC(=O)Nc1ccc(S(=O)(=O)NC2=C(N3CCN(C)CC3)C(=O)c3ccccc3C2=O)cc1 | -11.5 | -2.8 | -7.2 | 68.4* | -8.2 | 1.6
COc1ccc([N+](=O)[O-])cc1/C=N/NC(=O)Cc1ccccc1 | -0.5 | -1.7 | -12.6 | 20.5 | 4.3 | 4.4
OCCNc1nc(-c2cccnc2)nc2ccccc12 | 14.1 | 8.5 | -11.3 | 5.7 | -2.6 | 2.5
CCCN1C(=O)c2n[nH]c(C)c2C1c1ccc2c(c1)OCO2 (centres undefined) | -15.2 | nt | nt | nt | nt | -1.0
N#CC(C#N)=NNc1ccc(S(=O)(=O)N2CCCCC2)cc1 | -1.9 | -8.0 | 0.6 | 56.7* | -14.9 | 12.4
C/C(=N\NC(=O)c1cc(O)ccc1O)c1cccc(NC(=O)c2cccc(Cl)c2)c1 | 44.7 | -13.7 | -7.8 | 19.6 | -11.4 | 19.0
Oc1ccc(Cl)cc1Nc1nc(NCC2CCCO2)c2ccccc2n1 (centres undefined) | 56.9* | nt | -6.5 | 7.3 | -9.2 | 17.8
O=C(c1cccc(S(=O)(=O)N2CCCC2)c1)c1nnc(-c2ccncc2)o1 | -9.3 | -8.2 | -8.6 | 43.0* | -1.9 | -0.5
OCCOCCNc1ncnc2c1cnn2-c1ccc(Cl)cc1 | -16.3 | 0.8 | 4.5 | 22.5 | 16.4 | 5.3
COc1ccc(OCC(=O)NNC(=O)C2CCN(c3ncnc4sc(C)c(C)c34)CC2)cc1 | 28.6 | nt | -23.3 | 5.8 | -13.5 | 10.0
CN(C(=O)c1cccc(NC(=O)Cc2ccc(NC(=O)C3CCN(C(=O)CCc4ccccc4)CC3)cc2)c1)C1CCCC1 | -10.7 | nt | nt | nt | nt | 0.8
CCn1c(SCC(=O)Nc2sc3c(c2C#N)CCC(C(C)(C)C)C3)nnc1-c1ccco1 (centres undefined) | -0.5 | -4.8 | -10.5 | 5.3 | 0.9 | 1.8
Cc1c(Cc2ccccc2)c(NCCN(C)C)n2c(nc3ccccc32)c1C#N | -20.8 | -3.9 | -37.8 | 10.9 | -5.1 | 0.8
CCCCCCCCC(=O)NC(NC(=S)N1CCOCC1)C(Cl)(Cl)Cl (centres undefined) | 5.9 | 19.5* | 20.1 | 11.5 | -12.0 | 16.8
C[N+]1(CC(=O)NNc2c3ccccc3nc3ccccc23)CCOCC1 | -31.4 | -12.0 | -7.5 | 44.2* | -4.2 | -0.2
O=C(Cc1ccccc1)NCc1ccc(-n2cccc2)cc1 | 12.7 | -6.4 | -18.3 | 12.5 | -7.5 | 37.9*
CCCc1ccc(Oc2cn[nH]c2-c2ccc(O)cc2O)cc1 | 18.2 | -7.3 | 22.0 | -6.2 | 34.7* | 20.2
